Measured values: PMC5965259 (Journal of medicinal chemistry, 2018)

Tests used:
[1] = target: T1, T. brucei AdoMetDC/prozyme (Trypanosoma brucei brucei, UniProt P50244); test: biochemical
T1 sequence (P50244 86-370 limits assumed): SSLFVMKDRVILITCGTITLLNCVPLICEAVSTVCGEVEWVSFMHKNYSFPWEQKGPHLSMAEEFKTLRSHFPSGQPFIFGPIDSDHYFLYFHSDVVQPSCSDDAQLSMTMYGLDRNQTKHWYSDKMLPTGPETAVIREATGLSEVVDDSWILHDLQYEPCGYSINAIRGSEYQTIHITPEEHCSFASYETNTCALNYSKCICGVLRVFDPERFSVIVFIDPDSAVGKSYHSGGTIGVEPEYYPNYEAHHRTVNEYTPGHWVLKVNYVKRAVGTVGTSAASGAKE

TbAdoMetDC [2] = target: T2, TbAdoMetDC (Trypanosoma brucei brucei, UniProt P50244); test: Inhibition modality: substrate titrations, Lineweaver–Burk analysis; assay type: biochemical; conditions: substrate titrations at four inhibitor concentrations
T2 sequence (P50244 86-370 limits assumed): T1 sequence (P50244 86-370 limits assumed)
How it was run: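 Recombinant T. brucei AdoMetDC/prozyme heterodimer. Product (decarboxylated AdoMet) formation was measured across varied S-adenosyl-L-methionine concentrations at four test-compound concentrations. Product was quantified by RapidFire–mass spectrometry. Final DMSO in enzyme assays was 2%. Substrate titrations were analysed by double-reciprocal Lineweaver–Burk plot to assign inhibition modality.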

[3] = test system: MDCKII-hMDR1 monolayer cells; test: MDCKII-hMDR1 monolayer BBB permeability assay ± Pgp inhibitor GF120918; assay type: in vitro ADME
[4] = test system: bloodstream form T. brucei Lister 427; test: ATP–bioluminescence-based bloodstream form T. brucei cell viability assay; conditions: Trypanosoma brucei, 48 h, read-out: Tb427 EC50
[5] = test system: prozyme protein levels in T. brucei cells; test: Western blot analysis of prozyme levels in treated T. brucei cells; assay type: cell-based; conditions: 24 h treatment at 1.5 × EC50
[6] = Metabolic stability in hepatic microsomes; assay type: in vitro ADME, male CD-1 mouse and mixed-gender human
TbAdoMetDC [7] = target: T2, TbAdoMetDC; test: Rapid dilution assay for reversibility of inhibition; assay type: biochemical; conditions: 30 min with 36 μM inhibitor, then 100-fold dilution; pH 7.2
How it was run: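 Recombinant T. brucei AdoMetDC/prozyme was pre-equilibrated with test compound for 30 min. It was then diluted 100-fold, to a non-inhibitory level, into reaction buffer containing 50 μM S-adenosyl-L-methionine (~Km) to start the reaction. Aliquots were quenched every 5 min, and decarboxylated AdoMet was quantified by RapidFire–MS. Progress curves were compared with a vehicle control.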

[8] = test system: T. brucei AdoMetDC/prozyme; test: biochemical; conditions: pH 7.2; human vs T. brucei AdoMetDC
human AdoMetDC = target: T3, human AdoMetDC (Homo sapiens, UniProt P17707); test: RapidFire–MS-based AdoMetDC enzyme activity assay; assay type: biochemical; conditions: read-out: Hs IC50; pH 7.2; mean, triplicate, 95% CI in parentheses
T3 sequence (P17707 1-334): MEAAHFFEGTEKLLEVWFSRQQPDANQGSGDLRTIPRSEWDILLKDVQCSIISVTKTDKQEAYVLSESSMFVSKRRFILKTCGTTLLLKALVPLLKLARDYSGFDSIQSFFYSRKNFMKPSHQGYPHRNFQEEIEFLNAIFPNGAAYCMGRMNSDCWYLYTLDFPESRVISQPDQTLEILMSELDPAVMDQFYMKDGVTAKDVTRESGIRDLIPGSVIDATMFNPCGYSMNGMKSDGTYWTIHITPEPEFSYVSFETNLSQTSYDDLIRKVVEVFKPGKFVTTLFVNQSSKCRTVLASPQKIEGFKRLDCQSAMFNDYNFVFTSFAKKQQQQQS

| IC50 ([1]; Tb IC50, pH 7.2, mean, triplicate, 95% CI in parentheses) | SMILES | IC90 ([1]; pH 7.2, read-out: IC90 for TbAdoMetDC) | modality of inhibition (TbAdoMetDC [2]) | Pgp-mediated efflux substrate [3] | EC50 [4] | prozyme protein level vs vehicle-only control [5] | metabolic stability [6] | recovery of enzyme activity after dilution of inhibitor (reversibility) (TbAdoMetDC [7]) | selectivity ratio (HsIC50/TbIC50) [8] | IC50 (human AdoMetDC) |
| --- | --- | --- | --- | --- | --- | --- | --- | --- | --- | --- |
| – | Cc1cc(Nc2cc(Cl)cc(Cl)c2)nc(N)n1 [Compound 7] | ~36 µM | competitive inhibition | not a substrate of Pgp-mediated efflux | 5.6 µM | induced prozyme above the vehicle-only control levels | poor metabolic stability | fully recovered | – | – |
| – | Cc1cc(Nc2cc(Br)cc(Br)c2)nc(N)n1 [Compound 44, N^4-(3,5-Dibromophenyl)-6-methylpyrimidine-2,4-diamine] | – | – | – | 4.8 µM | – | – | – | exceeded 100 | – |
| – | Cc1cc(Nc2cc(Cl)c(F)c(Cl)c2)nc(N)n1 [Compound 62, N^4-(3,5-Dichloro-4-fluorophenyl)-6-methylpyrimidine-2,4-diamine] | – | – | – | 4.8 µM | – | – | – | exceeded 100 | 160 µM |
| 29 µM | Nc1cc(Nc2cc(Cl)cc(Cl)c2)ccn1 [Compound 21, N^4-(3,5-Dichlorophenyl)pyridine-2,4-diamine] | – | – | – | 11 µM | – | – | – | – | – |
